PMC8712509 (International Journal of Nanomedicine, 2021)

Tests used:
[1] = system: SGC-7901 cells; test: Cytotoxicity assay; format: cell-based, Human; conditions: SGC-7901, MTT, n=3
In short: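 SGC-7901 cells were grown in RPMI-1640 with 10% FBS, 1% penicillin and 1% streptomycin at 37°C, 5% CO2. Log-phase cells were seeded in triplicate at 1.0×10^4 cells/well overnight. Free drug or liposomal test formulations (1.0–100.0 µg/mL drug) were added for 24, 48 or 72 h. MTT (5.0 mg/mL stock) was added for 4 h, then DMSO, and OD read at 490 nm. IC50 was derived from viability.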

[2] = Pharmacokinetics in plasma; format: in vivo; conditions: ICR mice, single 10.0 mg/kg iv
[3] = Biodistribution in major organs; format: in vivo; conditions: ICR mice, single 10.0 mg/kg iv

With `O=C1[O][Pt]2([NH][C@@H]3CCCC[C@H]3[NH]2)[O]C1=O` (relative stereo) [OXA, (1R-trans)-(1,2-cyclohexanediamine-N,N’)[oxalic acid (2-)-O,O’] platinum] the IC50 ([1]; 48 h) was 15.87 ± 0.27 µg/mL, the IC50 ([1]; 72 h) was 14.17 ± 0.14 µg/mL and the “last time at which OXA was detectable in plasma (undetectable after)” value [2] was 8 h. The “plasma concentration of OXA” value ([2]; 0.08 h) was 28590 ± 920 ng/mL, the “plasma concentration of OXA” value ([2]; 0.17 h) was 25030 ± 320 ng/mL and the “plasma concentration of OXA” value ([2]; 0.50 h) was 4490 ± 350 ng/mL. For the same compound, the “plasma concentration of OXA” value ([2]; 1 h) was 3200 ± 100 ng/mL, the “plasma concentration of OXA” value ([2]; 2 h) was 2860 ± 240 ng/mL and the “plasma concentration of OXA” value ([2]; 4 h) was 1990 ± 120 ng/mL. For the same compound, the “plasma concentration of OXA” value ([2]; 6 h) was 1500 ± 700 ng/mL, the “plasma concentration of OXA” value ([2]; 8 h) was 640 ± 110 ng/mL and the CL ([2]; plasma, n=3) was 5.53 ± 1.5 mL/min/kg. It also gave a CLz ([2]; plasma, n=3) of 5.85 ± 0.217 mL/min/kg, a K10 ([2]; plasma, n=3) of 1.319 ± 0.250 h⁻¹ and a K12 ([2]; plasma, n=3) of 5.632 ± 0.360 h⁻¹. The K21 ([2]; plasma, n=3) was 0.828 ± 0.070 h⁻¹, the “MRT(0-t)” value ([2]; plasma, n=3) was 2.535 ± 0.520 H and the “MRT(0-∞)” value ([2]; plasma, n=3) was 4.319 ± 0.130 H. It also gave a T1/2z ([2]; plasma, n=3) of 4.995 ± 0.360 H, a Tmax ([2]; plasma, n=3) of 0.250 ± 0.015 H and a t1/2α ([2]; plasma, n=3) of 0.215 ± 0.077 H. For the same compound, the “t1/2β (elimination half-life)” value ([2]; plasma, n=3) was 3.214 ± 0.420 H, the “OXA concentration in heart” value ([3]; 0.5 h) was 8.59 ± 0.06 µg/g and the “OXA concentration in kidneys” value ([3]; 0.5 h) was 8.73 ± 0.45 µg/g. The “OXA concentration in liver” value ([3]; 0.5 h) was 14.00 ± 0.30 µg/g, the “OXA concentration in lungs” value ([3]; 0.5 h) was 4.60 ± 0.13 µg/g and the “OXA concentration in spleen” value ([3]; 0.5 h) was 14.27 ± 0.44 µg/g. The “OXA concentration in heart” value ([3]; 1 h) was 10.27 ± 0.44 µg/g, the “OXA concentration in kidneys” value ([3]; 1 h) was 4.02 ± 0.61 µg/g and the “OXA concentration in liver” value ([3]; 1 h) was 12.49 ± 0.56 µg/g. For the same compound, the “OXA concentration in lungs” value ([3]; 1 h) was 3.70 ± 0.22 µg/g, the “OXA concentration in spleen” value ([3]; 1 h) was 13.40 ± 0.80 µg/g and the “OXA concentration in heart” value ([3]; 2 h) was 6.79 ± 0.40 µg/g. The “OXA concentration in kidneys” value ([3]; 2 h) was 2.85 ± 0.27 µg/g, the “OXA concentration in liver” value ([3]; 2 h) was 12.50 ± 0.58 µg/g and the “OXA concentration in lungs” value ([3]; 2 h) was 4.35 ± 0.63 µg/g. The “OXA concentration in spleen” value ([3]; 2 h) was 13.21 ± 0.22 µg/g, the “OXA concentration in heart” value ([3]; 4 h) was 5.55 ± 0.45 µg/g and the “OXA concentration in kidneys” value ([3]; 4 h) was 2.36 ± 0.70 µg/g. For the same compound, the “OXA concentration in liver” value ([3]; 4 h) was 10.91 ± 1.56 µg/g, the “OXA concentration in lungs” value ([3]; 4 h) was 4.98 ± 0.18 µg/g and the “OXA concentration in spleen” value ([3]; 4 h) was 10.35 ± 1.53 µg/g. For the same compound, the “OXA concentration in heart” value ([3]; 6 h) was 4.22 ± 0.14 µg/g, the “OXA concentration in kidneys” value ([3]; 6 h) was 2.84 ± 0.25 µg/g and the “OXA concentration in liver” value ([3]; 6 h) was 8.87 ± 0.40 µg/g. The “OXA concentration in lungs” value ([3]; 6 h) was 4.54 ± 0.90 µg/g, the “OXA concentration in spleen” value ([3]; 6 h) was 10.56 ± 0.56 µg/g and the “OXA concentration in heart” value ([3]; 8 h) was 3.26 ± 0.34 µg/g. The “OXA concentration in kidneys” value ([3]; 8 h) was 2.65 ± 0.12 µg/g, the “OXA concentration in liver” value ([3]; 8 h) was 7.06 ± 0.44 µg/g and the “OXA concentration in lungs” value ([3]; 8 h) was 3.94 ± 0.12 µg/g. For the same compound, the “OXA concentration in spleen” value ([3]; 8 h) was 4.81 ± 0.33 µg/g, the “AUC(0-t), heart” value ([3]; n=3) was 48.080 ± 1.690 µg·h/g and the “AUC(0-t), kidneys” value ([3]; n=3) was 27.380 ± 1.870 µg·h/g. For the same compound, the “AUC(0-t), liver” value ([3]; n=3) was 87.870 ± 1.360 µg·h/g, the “AUC(0-t), lungs” value ([3]; n=3) was 34.130 ± 1.960 µg·h/g and the “AUC(0-t), spleen” value ([3]; n=3) was 118.170 ± 4.560 µg·h/g. For the same compound, the “AUC(0-∞), heart” value ([3]; n=3) was 68.591 ± 5.210 µg·h/g, the “AUC(0-∞), kidneys” value ([3]; n=3) was 69.442 ± 5.640 µg·h/g and the “AUC(0-∞), liver” value ([3]; n=3) was 161.538 ± 3.960 µg·h/g. For the same compound, the “AUC(0-∞), lungs” value ([3]; n=3) was 106.955 ± 9.140 µg·h/g, the “AUC(0-∞), spleen” value ([3]; n=3) was 128.580 ± 9.360 µg·h/g and the “MRT, heart” value ([3]; n=3) was 5.574 ± 0.980 h. The “MRT, kidneys” value ([3]; n=3) was 16.594 ± 2.220 h, the “MRT, liver” value ([3]; n=3) was 9.330 ± 1.020 h and the “MRT, lungs” value ([3]; n=3) was 17.707 ± 1.990 h. The “MRT, spleen” value ([3]; n=3) was 5.990 ± 0.230 h.
